From ChEMBL document CHEMBL4382296, “Synthesis, Profiling, and in Vivo Evaluation of Cyclopeptides Containing N-Methyl Amino Acids as Antiplasmodial Agents” (ACS Med Chem Lett, 2019)
In brackets after ≈: the same amount, converted by molar mass. Activity calls are given as the source filed them. No cut-off for these calls is given here. Where a SMILES comes first, the peptide text is derived from it. [ ]: non-standard residue; d: D form. The star is where a group is joined. Trt = c1ccc(C(c2ccccc2)(c2ccccc2)*)cc1; Sar = CNCC(=O)O; tBu = CC(C)(C)*

Legend:
[1] = Solubility of the compound in pH 1 0.1M HCl after 2 hrs by UV-HPLC analysis; format: physicochemical
Method in brief: (§1)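 Solubility was measured in PBS pH 7.4 and at pH 1.0, in μM, n = 2.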

[2] = Permeability of the compound in pH 7.4 phosphate buffered saline at 20 uM after 20 hrs by PAMPA; format: ADME; details: for Papp at 20 h, 20 µM: PAMPA, pH 7.4, read-out: permeability; for permeability: pampa, pH 7.4, 20 h, 20 µM, BLD = below limit of detection
Method in brief: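 PAMPA giving experimental permeability Pe (×10–6 cm/s), n = 3. The limit of quantitation in the acceptor compartment was 0.02 or 0.03 μM.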

[3] = n-Octanol/water partition coefficient, log D of compound at pH 7.4 by UV-HPLC analysis
[4] = Solubility of the compound in pH 7.4 phosphate buffered saline after 2 hrs by UV-HPLC analysis; format: physicochemical; method in brief: as §1
[5] = Selectivity index, ratio of IC50 for human HepG2 cells to EC50 for chloroquine-sensitive Plasmodium falciparum 3D7 infected in erythrocytes; format: toxicity, cell-based; details: read-out: Ratio IC50/EC50
Method in brief: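 Selectivity index is HepG2 cytotoxicity IC50 divided by EC50 against drug-sensitive P. falciparum 3D7. Parasite EC50 came from a SYBR Green growth assay, with values as the mean of n = 2.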

[6] = Selectivity index, ratio of IC50 for mouse J774 cells to EC50 for chloroquine-resistant Plasmodium falciparum K1 infected in human erythrocytes; format: toxicity, cell-based; details: read-out: Ratio IC50/EC50
[7] = system: Plasmodium berghei; test: Antiplasmodial activity against exoerythrocytic-stage of Plasmodium berghei ANKA infected in human HepG2 cells expressing CD81 pretreated with cells for 18 hrs followed by parasite infection and measured after 48 hrs by brightglo-luminescence assay; format: functional, organism-based
[8] = system: Plasmodium falciparum; test: Plasmodicidal activity against Plasmodium falciparum 3D7A infected in CFDA-SE-labelled erythrocytes assessed as parasite killing at 10 times EC50 treated for 24 to 48 hrs following media refreshment for every 24 hrs by FACS analysis; format: functional, organism-based
Method in brief: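 Viability was judged by the ability of drug-treated parasites to make new invasions of prestained human RBCs. New invasions were quantified by double-colorimetric FACS. Drug treatment used two time points to separate rapidly parasiticidal from moderate or slow acting agents.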

[9] = system: Plasmodium falciparum; test: Antiplasmodial activity against chloroquine-resistant Plasmodium falciparum K1 infected in human erythrocytes assessed as reduction in [3H]hypoxanthine incorporation pretreated for 24 hrs followed by [3H]hypoxanthine addition and measured after 24 hrs by liquid scintillation counting method; format: functional, organism-based
Method in brief: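 Chloroquine-resistant P. falciparum K1 in erythrocytes incubated with compound for 24 h; growth read as 3H-hypoxanthine incorporation; EC50 reported as mean ± SD of n = 2.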

[10] = system: Plasmodium falciparum; test: Anti-plasmodial activity against chloroquine-sensitive Plasmodium falciparum 3D7 infected in erythrocytes after 72 hrs by SYBR green dye based fluorescence assay; format: functional, organism-based; details: 3D7, 72 h
Method in brief: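 P. falciparum 3D7 (drug-sensitive) grown in erythrocytes; growth read by SYBR Green fluorescence; EC50 reported as mean ± SD of n = 2.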

[11] = system: Plasmodium berghei; test: Antiplasmodial activity against Plasmodium berghei NK65 infected in Swiss mouse assessed as reduction in parasitemia at 50 mg/kg, po administered once daily for 3 consecutive days post infection measured on day 9 post infection; format: functional, organism-based
Method in brief: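 Four-day suppressive test: Swiss outbred mice inoculated with P. berghei NK65-infected red blood cells, then given a single oral 50 mg/kg dose on each of days 2, 3 and 4. Chloroquine-treated and vehicle-treated groups served as controls. Parasitemia was measured on day 5 and followed to day 9.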

[12] = system: Plasmodium berghei; test: Antiplasmodial activity against Plasmodium berghei NK65 infected in Swiss mouse assessed as reduction in parasitemia at 50 mg/kg, po administered once daily for 3 consecutive days post infection measured on day 5 post infection relative to control; format: functional; parameters: scale not given: the % may be the effect or the level left
Method in brief: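 Suppressive test in Swiss outbred mice inoculated with P. berghei NK65-infected red blood cells. A single oral dose of 50 mg·kg–1 was given on each of days 2, 3 and 4. Control groups received chloroquine or vehicle. Parasitemia reduction was read on day 5 and followed until day 9.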

[13] = Plasma concentration in Swiss albino mouse at 50 mg/kg, po after 0.5 to 12 hrs by LC-MS/MS analysis; format: ADME, organism-based; details: in vivo
Method in brief: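 Male Swiss Albino mice received a solution formulation of the compound as one oral dose of 50 mg/kg. Blood was sampled at 0.25, 0.5, 1, 2, 4, 6, 8, 12 and 24 h, and plasma levels were measured (LLOQ 5.16 ng/mL). Values are means, n = 3.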

| Compound | solubility at 2 h [1] | Papp at 20 h, 20 µM [2] | logD [3] | solubility at 2 h [4] | selectivity ratio [5] | selectivity ratio [6] | EC50 [7] | Activity [8] | EC50 [9] | EC90 [9] | EC50 [10] | permeability [2] | Activity [11] | Activity [12] | Cp [13] |
| --- | --- | --- | --- | --- | --- | --- | --- | --- | --- | --- | --- | --- | --- | --- | --- |
| CN1CC(=O)N[C@@H](CSC(c2ccccc2)(c2ccccc2)c2ccccc2)C(=O)N[C@@H](CSC(c2ccccc2)(c2ccccc2)c2ccccc2)C(=O)N(C)CC(=O)N[C@@H](COC(C)(C)C)C1=O (cyclo(C(Trt)C(Trt)[Sar]S(tBu)[Sar])) | 0.21 µM (≈ 0.205 µg/mL) | 2 ×10⁻⁶ cm/s | 7.7 | 0.12 µM (≈ 0.117 µg/mL) |  |  |  |  |  |  |  |  |  |  |  |
| CN1CC(=O)N[C@@H](CSC(c2ccccc2)(c2ccccc2)c2ccccc2)C(=O)N[C@@H](Cc2ccccc2)C(=O)N[C@@H](COC(C)(C)C)C(=O)N(C)CC(=O)N[C@@H](CSC(c2ccccc2)(c2ccccc2)c2ccccc2)C1=O (cyclo(C(Trt)FS(tBu)[Sar]C(Trt)[Sar])) | 5.32 µM (≈ 5.98 µg/mL) | 0.2 ×10⁻⁶ cm/s | 8 | 0.71 µM (≈ 0.798 µg/mL) | > 140000 | > 11000 | 335 nM | inactive | 9 nM | 59 nM | 1.8 nM |  |  |  |  |
| CN1CC(=O)N[C@@H](CSC(c2ccccc2)(c2ccccc2)c2ccccc2)C(=O)NCC(=O)N[C@@H](CSC(c2ccccc2)(c2ccccc2)c2ccccc2)C(=O)NCC(=O)N[C@@H](CCC(=O)O)C1=O (cyclo(C(Trt)GC(Trt)GE[Sar])) |  |  | 3.1 |  | > 46 |  |  |  |  |  | 5400 nM | Bld |  |  |  |
| C[C@@H](OC(C)(C)C)[C@@H]1NC(=O)CNC(=O)[C@H](CSC(c2ccccc2)(c2ccccc2)c2ccccc2)NC(=O)CNC(=O)[C@H](CSC(c2ccccc2)(c2ccccc2)c2ccccc2)NC(=O)CN(C)C1=O (cyclo(C(Trt)GC(Trt)GT(tBu)[Sar])) | 1.17 µM (≈ 1.21 µg/mL) | 0.6 ×10⁻⁶ cm/s | 5.8 | 0.94 µM (≈ 0.971 µg/mL) | > 66000 | > 12500 |  |  | 8 nM | 39 nM | 3.8 nM |  |  |  |  |
| CN1CC(=O)N[C@@H](CSC(c2ccccc2)(c2ccccc2)c2ccccc2)C(=O)NCC(=O)N[C@@H](CSC(c2ccccc2)(c2ccccc2)c2ccccc2)C(=O)N(C)CC(=O)N[C@@H](CCC(=O)O)C1=O (cyclo(C(Trt)GC(Trt)[Sar]E[Sar])) |  |  |  |  |  |  |  |  |  |  | 210 nM | Bld |  |  |  |
| C[C@@H](OC(C)(C)C)[C@@H]1NC(=O)CN(C)C(=O)[C@H](CSC(c2ccccc2)(c2ccccc2)c2ccccc2)NC(=O)CNC(=O)[C@H](CSC(c2ccccc2)(c2ccccc2)c2ccccc2)NC(=O)CN(C)C1=O (cyclo(C(Trt)GC(Trt)[Sar]T(tBu)[Sar])) | 3.46 µM (≈ 3.62 µg/mL) | 1 ×10⁻⁶ cm/s | 6 | 0.38 µM (≈ 0.398 µg/mL) | > 1e+06 |  |  |  | 0.008 nM | 1 nM | 0.25 nM |  | Active | 71% | > 9 ng/mL |
| CN1CC(=O)N[C@@H](CSC(c2ccccc2)(c2ccccc2)c2ccccc2)C(=O)N(C)CC(=O)N[C@@H](CSC(c2ccccc2)(c2ccccc2)c2ccccc2)C(=O)N(C)CC(=O)N[C@@H](CCC(=O)O)C1=O (cyclo(C(Trt)[Sar]C(Trt)[Sar]E[Sar])) | 28.3 µM (≈ 29.3 µg/mL) | 0.2 ×10⁻⁶ cm/s | 3.9 | 437 µM (≈ 451 µg/mL) | > 20000 | 500000 |  |  | 0.2 nM | 4 nM | 12 nM |  | Active | 66% |  |
| CN1CC(=O)N[C@@H](CSC(c2ccccc2)(c2ccccc2)c2ccccc2)C(=O)N(C)CC(=O)N[C@@H](CSC(c2ccccc2)(c2ccccc2)c2ccccc2)C(=O)N(C)CC(=O)N[C@@H](COC(C)(C)C)C1=O (cyclo(C(Trt)[Sar]C(Trt)[Sar]S(tBu)[Sar])) | 0.74 µM (≈ 0.775 µg/mL) | 0.3 ×10⁻⁶ cm/s | 6.3 | 0.18 µM (≈ 0.189 µg/mL) | > 180000 | > 770000 |  |  | 0.13 nM | 4 nM | 1.4 nM |  |  |  |  |
| C[C@@H](OC(C)(C)C)[C@@H]1NC(=O)CN(C)C(=O)[C@H](CSC(c2ccccc2)(c2ccccc2)c2ccccc2)NC(=O)CN(C)C(=O)[C@H](CSC(c2ccccc2)(c2ccccc2)c2ccccc2)NC(=O)CN(C)C1=O (cyclo(C(Trt)[Sar]C(Trt)[Sar]T(tBu)[Sar])) | 0.38 µM (≈ 0.403 µg/mL) | 0.2 ×10⁻⁶ cm/s | 3.7 | 0.55 µM (≈ 0.584 µg/mL) | > 250000 | > 2.5e+06 | 18 nM | inactive | 0.04 nM | 1 nM | 1 nM |  |  |  |  |
| C[C@@H]1CC[C@H]2[C@@H](C)C(=O)O[C@@H]3O[C@@]4(C)CC[C@@H]1[C@]32OO4 [ARTEMISININ] |  |  |  |  |  |  |  |  | 20 nM |  |  |  |  |  |  |
| C[C@H]1[C@H](OC(=O)CCC(=O)O)O[C@@H]2O[C@@]3(C)CC[C@H]4[C@H](C)CC[C@@H]1[C@@]24OO3 [ARTESUNATE] |  |  |  |  |  |  |  |  | 3 nM |  | 5 nM |  |  |  |  |
| O=C1C(O)=C([C@H]2CC[C@H](c3ccc(Cl)cc3)CC2)C(=O)c2ccccc21 [ATOVAQUONE] |  |  |  |  |  |  | 2.8 nM | inactive |  |  |  |  |  |  |  |
| CCN(CC)CCCC(C)Nc1ccnc2cc(Cl)ccc12 (stereo not given) [CHLOROQUINE] |  |  |  |  |  |  |  |  | 470 nM |  |  |  |  |  |  |
| CCc1nc(N)nc(N)c1-c1ccc(Cl)cc1 [PYRIMETHAMINE] |  |  |  |  |  |  |  | inactive |  |  | 35 nM |  |  |  |  |
